Screens deposited in PubChem by several laboratories.
KCC2 mod – KCC2 (human) Cl- transport modulation; AID 1456; B-score of Tl+ flux slope (higher = more flux/activation; lower = inhibition) at 10 µM; Q9H2X9; KCC2 cells, thallium flux FluoZin-2 fluorescence; actives 2.2% (n = 190,000);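 active = thallium flux slope and its plate-corrected score both differing from the plate sample mean at a set confidence after two filtering rounds, in either direction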;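 note: slope of fluorescence scaled to starting intensity during 10 to 20 s after thallium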
p-CIP stab down – lowers stability of the mouse p/CIP coactivator protein | Q05BA5 | F442A p/CIP-EGFP cells, EGFP fluorescence, 16 h | decrease of EGFP signal, % at 10 µM | actives 0.01% (n = 290,000);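 active = EGFP signal decrease of at least 30% at 10 µM or well 3 SD below plate mean, unless failing retest; inactive = the rest, including hits failing retest or dose response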
V-ATPase pHluor – regulators of yeast V-ATPase proton transport; S. cerevisiae, pHLuorin cytosolic pH fluorescence; response, % at 10 µM; actives 0.37% (n = 350,000); in the data active = response mostly above about 7.3%, no sharp cut-off; inactive = mostly below about 5.4%; note: actives read high
Dynein cargo inh – blocks dynein driven cargo transport along microtubules | 3617.4 mouse cells, GR-EGFP nuclear translocation imaging; test concentration mostly 20 µM; stimulated with dexamethasone, 1 µM; hits give low values | z-score, hits read low | actives 0.47% (n = 220,000) | AID 1381;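 active = plate z-score of nuclear minus cytoplasmic receptor signal below a set negative limit, without overly bright fluorescence or cell loss, cut at about -3.5 in these data, passing the limit was not always enough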;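 note: z-score of nuclear minus cytoplasmic ring GR-EGFP intensity difference per well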
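Schedule: 48 h induction, then 1 h compound, then 30 min agonist, 37 °C. Buffer or medium: tetracycline-free induction medium containing charcoal-stripped FBS. Reagent: 1.0 µM final dexamethasone stimulus. Evaluation: nuclear versus cytoplasmic GR-EGFP signal, averaged per well. Signal: high-content fluorescence imaging after fixation.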
ABCB6 inh 2 – human ABCB6 transporter inhibition | Q9NP58 | K562-ABCB6 porphyrin accumulation, flow cytometry, 1 h; hits give low values | fluorescence ratio to DMSO, % at 10 µM | actives 0.19% (n = 360,000) | AID 602162;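 active = fluorescence ratio to DMSO below 75%, the collection mean minus 3 SD; inconclusive = too few cells collected in the well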;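 note: signal is porphyrin accumulated inside mitochondria; 100% equals median channel fluorescence of DMSO control wells; lower ratio means ABCB6 inhibition with less porphyrin fluorescence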
Target sequence (Q9NP58 whole entry, looked up): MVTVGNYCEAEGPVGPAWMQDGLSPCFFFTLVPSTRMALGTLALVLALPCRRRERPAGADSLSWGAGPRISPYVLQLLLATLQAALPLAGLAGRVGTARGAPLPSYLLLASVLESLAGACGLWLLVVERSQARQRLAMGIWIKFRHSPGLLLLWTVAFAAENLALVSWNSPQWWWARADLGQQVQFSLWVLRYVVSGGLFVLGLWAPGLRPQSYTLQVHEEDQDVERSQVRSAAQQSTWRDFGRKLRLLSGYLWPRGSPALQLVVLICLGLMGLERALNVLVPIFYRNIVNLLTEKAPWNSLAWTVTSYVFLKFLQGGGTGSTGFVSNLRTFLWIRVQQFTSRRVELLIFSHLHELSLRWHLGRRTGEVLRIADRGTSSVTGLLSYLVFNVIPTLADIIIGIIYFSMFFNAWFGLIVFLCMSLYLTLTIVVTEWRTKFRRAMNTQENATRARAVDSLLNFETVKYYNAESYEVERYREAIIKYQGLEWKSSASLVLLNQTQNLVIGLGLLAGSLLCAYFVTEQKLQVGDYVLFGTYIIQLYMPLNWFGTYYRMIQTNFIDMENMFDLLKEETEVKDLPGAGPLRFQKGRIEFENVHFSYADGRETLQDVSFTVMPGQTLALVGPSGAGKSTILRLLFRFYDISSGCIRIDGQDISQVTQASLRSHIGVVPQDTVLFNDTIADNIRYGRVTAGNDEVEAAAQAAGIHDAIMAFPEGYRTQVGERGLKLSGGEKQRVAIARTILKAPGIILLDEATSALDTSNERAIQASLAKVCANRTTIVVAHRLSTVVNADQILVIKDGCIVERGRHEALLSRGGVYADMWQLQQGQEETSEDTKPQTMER
KCC2 secondary – confirmation of human KCC2 transport modulators; shares compounds with KCC2 mod; HEK293-KCC2, thallium flux, FluoZin2 fluorescence; hits give high values; normalised thallium flux (F/F0 slope) at 10 µM; actives 15% (n = 3,700);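 active = thallium flux slope above the same plate's solvent-only control mean plus 3 SD; inconclusive = the two replicate wells disagree; inactive = no significant difference from solvent-only control wells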
KCC2 bumet counter – thallium flux despite bumetanide block in KCC2 cells, secondary assay 3. shares compounds with KCC2 mod. HEK293-KCC2 + bumetanide/ouabain, thallium flux FluoZin2; hits give high values. normalized thallium flux at 10 µM. actives 49% (n = 3,700). AID 1714;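 active = thallium entry rate above the same plate's blocked-transporter control wells by more than 3 SD; inconclusive = the two repeat wells disagree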;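 note: raw slope of fluorescence over initial fluorescence between 10 and 20 s after thallium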
KCC2 secondary2 – KCC2 (human) modulation, second secondary assay | shares compounds with KCC2 mod | HEK293-KCC2, thallium flux FluoZin2 fluorescence; actives lie on both sides; F/F0 rise rate, 10–20 s post-thallium | normalized thallium flux at 10 µM | actives 23% (n = 3,700);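 active = thallium flux slope more than 3 SD above or below the plate's solvent-only control mean, mostly below; inconclusive = the two repeat wells disagreed; inactive = no significant shift from solvent-only controls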;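 note: raw slope with 0.1% DMSO as baseline and bumetanide as block control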
HEK counter1 – parental HEK flux effect, counter-screen; shares compounds with KCC2 mod; HEK293 parental cells, thallium flux FluoZin2, ouabain; baseline-ratio fluorescence slope, 10–20 s after thallium; thallium flux rate (normalised fluorescence) at 10 µM; actives 46% (n = 3,700); AID 1716;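 active = thallium flux rate significantly above the same plate's solvent-only control wells, beyond their mean plus 3 SD; inconclusive = the two replicate wells gave conflicting results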
KCC2 retest ouab – modulates human KCC2 on retest with ouabain. raw Tl+ flux slope (below DMSO = inhibition, above = activation) at 10 µM. actives 48% (n = 3,700). shares compounds with KCC2 mod. HEK293-KCC2, thallium flux FluoZin2 fluorescence; bidirectional: low = inhibitor, high = activator;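 active = thallium flux slope beyond 3 SD from same-plate DMSO control mean in most replicates, usually higher, sometimes lower; inconclusive = repeat tests gave conflicting results; inactive = no significant difference from controls in most replicates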;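 note: slope of initial-normalized fluorescence between seconds 10 and 20 after thallium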
HEK293 Tl flux2 – counter-screen for KCC2 modulators: effect in parental HEK293 cells; thallium flux slope at 10 µM; shares compounds with KCC2 mod; actives 33% (n = 3,700); thallium flux FluoZin-2 fluorescence slope;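 active = thallium flux slope above the same plate's solvent-control mean plus 3 SD in both duplicate wells; inconclusive = duplicate wells that disagreed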;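 note: run without ouabain in cells lacking the KCC2 cotransporter; slope of fluorescence scaled to its starting value between 10 and 20 s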
V-ATPase pH SP – regulators of yeast V-ATPase proton transport; AID 602197; S. cerevisiae pHLuorin cytosolic pH; shares compounds with V-ATPase pHluor; actives 2% (n = 980); response, % at 10 µM; in the data active = response above about 24%;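 note: plate controls were vehicle wells for no effect and positive control wells for full effect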
ABCB6 blocker 1 – blocks the human ABCB6 transporter. AID 602430. 700 tested, under 10 active. shares compounds with ABCB6 inh 2. K562-ABCB6 porphyrin accumulation, flow cytometry, 1 h; hits give low values. ratio response (% of DMSO), % at 10 µM;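 active = repeat-averaged ratio response below 75% of DMSO, the collection mean minus 3 SD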;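 note: median porphyrin fluorescence at 575 nm with 488 nm excitation from mitochondria; lower ratio means less porphyrin signal so ABCB6 inhibition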
* marks the source's active call; other numbers are inactive results; ? = inconclusive; . = no result given. The full list was thinned out, with hits kept by preference.

SMILES	KCC2 mod	p-CIP stab down	V-ATPase pHluor	Dynein cargo inh	ABCB6 inh 2	V-ATPase pH SP	others
COc1cc(OC)cc(C(=O)NC2=NCCS2)c1	.	-3.7	0.1	-0.506	93.0	.
COc1cccc(CNS(=O)(=O)c2cn(C)cn2)c1	7.16*	-17.6	-2.2	-0.305	8.0*	.	KCC2 secondary=0.00615;KCC2 bumet counter=0.00459;KCC2 secondary2=0.0328;HEK counter1=0.00758;KCC2 retest ouab=0.019;HEK293 Tl flux2=0.0106;ABCB6 blocker 1=104.0
O=C(CSc1nc(=O)n(CCCN2CCOCC2)c2c1CCCC2)Nc1ccc(F)cc1F	.	.	6.0*	.	98.0	-0.9
CN1CCN(CCCNC(=O)c2ccc(/C=C3\Sc4ccccc4N(Cc4ccc(F)cc4)C3=O)cc2)CC1	2.7*	-0.7	1.4	-0.18	97.0	.	KCC2 secondary=0.00894;KCC2 bumet counter=0.00515;KCC2 secondary2=0.0325;HEK counter1=0.00766;KCC2 retest ouab=0.0189;HEK293 Tl flux2=0.0118
COc1ccc(NC(=O)C2Cc3c(-c4cccc(F)c4)ccnc3O2)cc1OC (stereo not given)	.	.	.	.	69.0*	.	ABCB6 blocker 1=103.0
CC(C(=O)NC1CCCC1)N1CCN(Cc2ccccc2)CC1 (stereo not given)	1.15	-9.5	-3.4	0.302	93.0	.
CC1CCN(C(=O)c2ccc(NC(=O)c3cccs3)cc2)CC1	.	-9.1	7.9	.	53.0*	.	ABCB6 blocker 1=102.0
C=CCn1c(SCC(=O)Nc2cc(C)c(Cl)cc2OC)nnc1-c1ccco1	-1.07	-2.9	4.2	-0.401	96.0	.
O=C(CSc1nnc(-c2ccccc2)o1)NC1CCS(=O)(=O)C1 (stereo not given)	0.738	-8.6	3.0	0.352	102.0	2.6
COC(=O)c1ccc(S(=O)(=O)N2CCCCCC2)n1C	0.0249	1.2	0.5	1.24	97.0	.
CCOC(=O)Cn1c(=O)c(-c2ccccc2NCc2ccccc2)nc2ccccc21	0.0828	.	-0.8	-0.646	97.0	3.5
COc1ccccc1OCc1ccc(C(=O)N2N=C(C(F)F)CC2(O)C(F)F)o1 (stereo not given)	-3.32*	-40.1	-4.1	0.255	108.0	.	KCC2 secondary=0.00711;KCC2 bumet counter=0.00568;KCC2 secondary2=0.0254*;HEK counter1=0.00669;KCC2 retest ouab=0.0132*;HEK293 Tl flux2=?;ABCB6 blocker 1=99.0
O=C(c1ccc2ccccc2n1)N1CCN(c2ccccc2O)CC1	-0.647	2.2	-3.5	1.14	97.0	.
CCOC(=O)c1ccc(NC(=O)C(=O)NCc2ccncc2)cc1	.	-17.7	11.0*	1.95	106.0	1.3
COc1ccc(N(CC(=O)N2CCC(Cc3ccccc3)CC2)S(C)(=O)=O)cc1	-4.95*	-19.1	2.7	1.66	93.0	.	KCC2 secondary=0.006;KCC2 bumet counter=0.00384;KCC2 secondary2=?;HEK counter1=0.00612*;KCC2 retest ouab=0.0153*;HEK293 Tl flux2=0.0101
CCCNC(=O)COC(=O)c1ccccc1C(=O)c1ccc(Cl)c([N+](=O)[O-])c1	-0.48	-1.0	0.3	-2.02	57.0*	.	ABCB6 blocker 1=93.0
COc1ccc2cc3cc(C(=O)N4CCN(c5ccccn5)CC4)oc3nc2c1	.	3.0	-2.6	.	96.0	.
CC(Nc1cccc2ccccc12)C(=O)N/N=C/c1ccc([N+](=O)[O-])cc1 (stereo not given)	-0.455	-6.9	1.6	0.411	98.0	.
O=c1[nH]c2cc3c(cc2cc1CN(Cc1nnnn1CC1CCCO1)C1CCCC1)OCO3 (stereo not given)	-1.25	-21.3	2.3	-0.409	91.0	.
COc1ccc(/C=C/C(=O)c2ccc(C(=O)/C=C/c3ccc(OC)c(OC)c3)cc2)cc1OC	.	-18.1	-3.3	.	96.0	.
O=C(c1[nH]c(C(F)(F)F)nc1-c1ccccc1)N1CCN(c2ccc(C(F)(F)F)cn2)CC1	.	.	.	.	96.0	.
Cc1cccc(NC(=O)c2oc3ccc(S(=O)(=O)N4CCOCC4)cc3c2C)c1C	-1.03	-6.2	-6.3	-0.62	68.0*	.	ABCB6 blocker 1=99.0
C[C@@H]1Cn2cnc(C(=O)N[C@@H](C)c3ccccc3)c2C(=O)N1	.	.	4.2*	.	98.0	-0.4
CC(=O)Oc1cccc(/C=C2\Sc3ccccc3C2=O)c1	-1.47	-1.1	-3.5	-0.262	72.0*	.	ABCB6 blocker 1=96.0
O=C(Cc1c(Cl)cccc1Cl)OCC(=O)N1CCOCC1	.	.	12.8*	.	106.0	3.1
SMILES	KCC2 mod	p-CIP stab down	V-ATPase pHluor	Dynein cargo inh	ABCB6 inh 2	V-ATPase pH SP	others
COc1ccc(-c2cc(C(=O)c3c(N)n(C)c(=O)n(C)c3=O)c3ccccc3n2)cc1	0.00764	5.5	0.4	-0.412	96.0	.
COc1ccc(OC)c(NC(=O)C(=O)NNC(=O)C23CC4CC(CC(C4)C2)C3)c1	135*	3.2	1.4	0.244	105.0	.	KCC2 secondary=0.0443*;KCC2 bumet counter=0.115*;KCC2 secondary2=0.0708*;HEK counter1=0.1*;KCC2 retest ouab=0.0813*;HEK293 Tl flux2=0.045*
COc1cc(-c2cc(=O)c3c(O)c(OC)c(OC)c(O)c3o2)ccc1O	-0.72	2.5	3.5	0.0565	96.0	.
O=C(Cc1n[nH]c(=O)c2ccccc12)OCC(=O)c1ccc2c(c1)OCCO2	0.401	-8.9	12.1*	-0.0167	95.0	-1.5
Cc1nn(-c2cccc(Cl)c2)c2nc(-c3ccncc3)cc(C(=O)N3CCOCC3)c12	.	-6.7	0.5	-1.04	106.0	.
O=C(NC(=S)NCC1CCCO1)c1ccccc1Br (stereo not given)	2.53	-3.0	-3.6	0.0632	97.0	.
CC1(C(=O)NS(=O)(=O)c2cccc(F)c2)CCN1C(=O)CCc1ccc(Cl)cc1Cl (stereo not given)	.	.	.	.	97.0	.
c1ccc(CCNC2=NCCCS2)cc1	0.0102	-3.6	-4.4	-0.215	93.0	7.2
Cn1c(CN2CCOCC2)c(C#N)c2ccccc21	.	-8.1	3.8	0.324	60.0*	.	ABCB6 blocker 1=100.0
O=C(O)CC/C(=C\c1ccc(Cl)c([N+](=O)[O-])c1)c1nc2ccccc2s1	-7.12*	-23.2	-1.7	0.289	72.0*	.	KCC2 secondary=0.00719;KCC2 bumet counter=0.0072;KCC2 secondary2=?;HEK counter1=0.00578*;KCC2 retest ouab=?;HEK293 Tl flux2=0.00896;ABCB6 blocker 1=101.0
O=C(c1ccccc1Cl)N1CCC(c2nc3c(nnn3Cc3ccco3)c(=O)[nH]2)CC1	-0.197	1.9	8.7	-0.0568	92.0	.
